Assay outcomes: PubChem BioAssay, several laboratories
sdo1 growth – growth rescue of sdo1-depleted yeast, primary screen, S. cerevisiae, bone marrow failure model. 140,000 compounds, 0.21% hits. z-score at 10 µM. AID 817, 2007. S. cerevisiae sdo1-depleted JHY4D growth rescue, OD600 30 h; stronger effect = higher value; pdr5 snq2 efflux-pump mutant strain;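 active means z-score above 3 at both the 24 hr and the 30 hr optical density reads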;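 further: z-score against mean and SD of all compound wells on the same plate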
RAM inhibit – inhibitors of the yeast RAM network, primary screen, dse1pr::URA3 reporter, 5-FOA selection; inhibition, % at 50 µM; S. cerevisiae dse1pr::URA3 reporter, 5-FOA growth OD615, 2 d; analog-sensitive cbk1-as2 kinase mutant strain; 190,000 compounds, 1.8% hits;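 active means inhibition above a set limit, 3 SD over mean compound inhibition, cut at about 8.4% in these data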;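 further: 0% = DMSO-only wells with no growth and 100% = 10 µM 1-NA-PP1 full growth; inhibition rescues growth on 5-FOA so higher OD means more RAM inhibition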
BB579 growth dn – growth inhibitors of yeast BB579 in restrictive medium, primary screen, yeast lifespan-shortening project, S. cerevisiae; AID 804, 2007; OD615, 48 h; 140,000 compounds, 0.51% hits; inhibition, % at 10 µM;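 active means inhibition above a set limit, 3 SD over the mean compound inhibition, cut at about 44% in these data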
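System: Saccharomyces cerevisiae DeaD strain BB579, replicative lifespan model yeast. Buffer or medium: restrictive glucose-based CSMM-D medium. Doses: one dose, 10 µM compound with 0.25% DMSO. Timing: 4 h preincubation and 48 h exposure at 30 °C. Detection: turbidity as optical density at 615 nm. Benchmarks: amphotericin B 10 µg/mL, positive.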
Measles CPE – compounds protecting cells from measles virus cytopathic effect, primary screen, measles RdRp inhibitor project, single point, MLSMR library, absorbance; 140,000 compounds, 1.5% hits; Measles virus-infected cells, CPE protection; AID 841, 2007; protection (pct of control), % at 4 µM; in the data active means protection mostly above about 24%, no sharp cut-off; inactive means mostly below about 26%
Yeast life ext – compounds extending yeast replicative lifespan, primary screen, S. cerevisiae, OD615; S. cerevisiae growth with nicotinamide; deaD strain in restrictive glucose medium; 130,000 compounds, 0.68% hits; inhibition of the nicotinamide effect, % at 10 µM; AID 775, 2007;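 active means inhibition above a set limit, placed 3 SD over the median of all compounds, cut at about 26% in these data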;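 further: 0% = nicotinamide-treated wells and 100% = cells grown without nicotinamide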
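System: DeaD-strain S. cerevisiae / Buffer or medium: CSMM-D, restrictive glucose (dextrose) synthetic minimal medium / Probe or stimulus: nicotinamide, 1.5 mM, co-present with compound / Compound: one concentration, 10 µM, DMSO 0.25% / Incubation: 48 h compound exposure at 30 °C, humidified / Technique: optical density (absorbance) at 615 nm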
Numbers without * were called inactive; nt = no result shown. Most compounds without a hit are left out; they make up all but 3.8% or so of the library.

SMILES	sdo1 growth	RAM inhibit	BB579 growth dn	Measles CPE	Yeast life ext
Cc1ccccc1-n1nnnc1SCC(N)=O	0.42	4	8	22	-6
CSc1nnc2c3ccccc3n(CCc3ccccc3)c2n1	-1.7	1	-20	55*	-4
Cc1ccc(-c2cccc(C(=O)NCc3ccccc3)n2)c2ccccc12	-0.18	10*	-9	7	3
O=C(Cn1cnc2c(nnn2-c2ccccc2)c1=O)N1CCCc2ccccc21	0.34	2	-27	53*	-4
COC(=O)c1cc(NC(=O)CN(c2cccc(OC)c2)S(=O)(=O)c2ccccc2)ccc1Cl	-0.06	8.9*	-13	20	2
Cc1c(Cl)sn(-c2ccc(Cl)cc2)c1=O	nt	-2	nt	nt	nt
O=C(O)CSc1nnc(-c2ccc3c(c2)OCO3)o1	1.5	1	-20	4	-9
CCOC(=O)c1ccc(NC(=O)CCc2nc(-c3ccccc3)no2)cc1	-1.7	9.5*	-36	7	-7
CC(C)CC(COCc1ccc(Cl)cc1)N1CCN(C(=O)c2ccc(Cl)cc2Cl)CCC1=O (stereo not given)	-0.64	9.4*	-17	34	8
CC[n+]1c(/C=C2\C=C(C)CC(C)C2)sc2ccccc21 (stereo not given)	-0.95	1	-28	12	27*
CCN(CC)C(=O)c1ccc2c(c1)nnn2C	0.06	1	-45	5	10
CC(=O)NC(CCS(C)(=O)=O)C(=O)Nc1ccc2c(c1)OCCO2 (stereo not given)	0.69	0	-36	7	nt
Cc1cc(NC(=O)c2ccco2)ncc1NC(=O)Cc1ccccc1	1.2	1	-37	31*	-14
Cc1ccc(C2CC(C(F)(F)F)n3nc(C(=O)Nc4c(C)n(C)n(-c5ccccc5)c4=O)cc3N2)cc1 (stereo not given)	nt	9.9*	nt	nt	nt
CCOC(=O)c1c(NC(=O)C(Sc2ccccc2)c2ccccc2)sc(C(N)=O)c1C (stereo not given)	1.1	4	-52	10	-4
CC1CN(C(=O)CSc2nc(-c3ccccc3)cs2)CC(C)O1 (stereo not given)	0.4	2	-33	22	-3
O=C1C[C@@H](c2ccc(O)cc2)Oc2cc(O)cc(O)c21	-0.09	1	-32	31*	3
Clc1cc(Cl)cc(CSc2nnc(-c3sccc3-n3cccc3)o2)c1	0.18	8	-16	15	-2
Cc1nc(SCC(=O)N2CC(C)OC(C)C2)nc(C)c1C (stereo not given)	1.4	-1	9	26*	-7
Cc1ccc(-c2[nH]nc(N)c2N=Nc2cccc(Cl)c2C)cc1	-2.6	5	-41	4	-9
Cc1ccc(N2CCN(S(=O)(=O)N3CCCCC3)CC2)cc1Cl	0.29	0	-17	9	0
CC(=O)NC(CCS(C)(=O)=O)C(=O)Nc1ccc(C)c(F)c1 (stereo not given)	1.2	0	-30	57*	-22
CCOC(=O)c1ccc(NC(=O)CCc2nc(-c3ccccc3Cl)no2)cc1	-1.9	8	-51	0	-8
CSc1nnc2c3ccccc3n(Cc3ccccc3)c2n1	-2.4	0	-26	6	-4
Cc1ccc(OCc2ccc(Br)cc2)c([N+](=O)[O-])n1	nt	5	nt	nt	nt
SMILES	sdo1 growth	RAM inhibit	BB579 growth dn	Measles CPE	Yeast life ext
CCOC(=O)Cc1cnc(NC(=O)Cn2nnc(-c3ccc(OCC)cc3)n2)s1	-0.37	3	-12	6	-4
CSc1nc(-c2ccc(N(C)C)cc2)c(C#N)c(=O)n1C	nt	6	nt	nt	nt
CN1/C(=C\C(=S)NC(=O)c2cccc(Br)c2)C(C)(C)c2ccccc21	-0.96	8.9*	22	13	-3
CC(C(=O)Nc1cccnc1)C1Sc2ccccc2NC1=O (stereo not given)	nt	0	nt	nt	nt
Cn1c(=O)c2c(nc(Br)n2CC(=O)c2cccs2)n(C)c1=O	0.05	1	-82	1	36*
C=CCOc1ccccc1CNCc1cccnc1	0.33	1	-13	5	-3
CCOC(=O)c1cc2occc2n1CC(=O)N1CCOCC1	0.63	1	-12	19	-7
CCCn1c(SCC(=O)O)nc2ccccc21	1.3	0	-38	16	-8
CCc1n[nH]c(=S)n1/N=C/c1ccc(NC(C)=O)cc1	nt	0	nt	nt	nt
Cc1ccccc1-n1nnnc1Sc1nnnn1-c1ccccc1	-1.9	0	-6	19	39*
CCOCCc1nnc(NC(=O)Cc2c(F)cccc2Cl)s1	nt	7	nt	nt	nt
CCCCN1C2=C(C(=O)CCC2)C(c2ccc(Cl)c(Cl)c2)C2=C1c1ccccc1C2=O (stereo not given)	-0.26	6	-51	17	-6
CCOC(=O)c1cc2sc(C)cc2n1CCCN1C(=O)c2ccccc2C1=O	-0.71	11*	-35	19	-16
O=C1c2cccnc2-c2ncccc21	1.4	0	8	46*	-21
O=C(c1cccc(-c2ccc(O)cc2)c1)N1CCN(c2ccc(F)cc2)CC1	nt	3	nt	nt	nt
CCC/C=C(\CCC)C(NS(=O)(=O)c1ccc(C(F)(F)F)cc1)c1ccccc1 (stereo not given)	0.07	11*	-43	5	11
COC(=O)c1sc2cc([N+](=O)[O-])cc(SCC(C)C)c2c1N	-0.48	11*	-51	14	7
N=C1C(c2nc3ccccc3s2)=C(O)CN1NC(=O)c1ccccc1[N+](=O)[O-]	nt	8	nt	nt	nt
COc1ccc(CCNc2oc(COc3ccc(Br)cc3)nc2C#N)cc1OC	-1.2	10.0*	-63	3	-2
COc1ccc(CCNC(=O)CN(C)S(=O)(=O)c2cccs2)cc1OC	1.4	2	-3	36*	-9
CCOC(=O)N1CCC(N(CCOC)C(=O)Nc2ccc(CC)cc2)CC1	-0.05	1	14	8	-9
COc1cc(NC(=S)NC2CC2)c(OC)cc1Cl	0.14	0	-36	10	-1
CCCc1cc(C(=O)Cc2ccc(F)cc2)c(O)cc1O	-3.2	-2	92*	3	-23
O=C(Nc1nnc(CCS(=O)(=O)c2ccc3ccccc3c2)s1)c1ccc([N+](=O)[O-])cc1	1.3	8.4*	-28	3	5
Cc1ccc(-n2nnc3c(=O)n(CC(=O)N4CCC(C)CC4)cnc32)cc1	-0.14	-1	43*	9	-5
COCCCNC(=O)C1CCCN(C(=O)Nc2ccc(OC)cc2)C1 (stereo not given)	0.53	0	-36	17	-9
COc1ccc(CNC(=O)Cn2nnc(-c3ccc(NC(=O)C4CCCCC4)cc3)n2)cc1	-0.98	9.0*	-30	11	-1
